Data as given in ChEMBL document CHEMBL1135728, “Bis(1H-2-indolyl)methanones as a novel class of inhibitors of the platelet-derived growth factor receptor kinase” (J Med Chem, 2002).

Tests used:
[1] = target: Platelet-derived growth factor receptor (Homo sapiens, UniProt P09619+P16234); assay: Antitumor activity measured by the inhibition of platelet-derived growth factor receptor autophosphorylation in intact Swiss 3T3 cells; format: cell-based
Method in brief: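 Quiescent Swiss 3T3 fibroblasts moved to serum-free DMEM and exposed to compound in DMSO (final 1%) for 2 h. They were then stimulated with 100 ng/mL human recombinant PDGF-BB for 10 min at room temperature and lysed. Autophosphorylation was read by immunoblotting. Four to eight concentrations were tested across 2 orders of magnitude, and IC50 came from curve fitting over three independent experiments.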

[2] = target: T1, Platelet-derived growth factor receptor beta (Homo sapiens, UniProt P09619); assay: Inhibition of Platelet-derived growth factor receptor beta kinase activity in Sf9-expressed GST-fusion protein
Method in brief: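 A constitutively active GST fusion of the PDGFβ-receptor cytoplasmic domain was expressed in Sf9 cells. The isolated fusion protein was tested in an in vitro autophosphorylation assay at 10 µM ATP.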

[3] = target: Platelet-derived growth factor receptor alpha (Homo sapiens, UniProt P16234); assay: Inhibition of Platelet-derived growth factor receptor alpha autophosphorylation in PAE cells; format: cell-based, Sus scrofa
Method in brief: (§1)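 Porcine aortic endothelial cells expressing human PDGF α- or β-receptor were used. Receptor autophosphorylation in the intact cells was read by immunoblotting.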

[4] = target: Fibroblast growth factor receptor 1 (Homo sapiens, UniProt P11362); assay: Inhibition of Fibroblast growth factor receptor 1 autophosphorylation in PAE cells; format: cell-based, Sus scrofa
[5] = target: T2, Protein kinase C epsilon type (Homo sapiens, UniProt Q02156); assay: Inhibition of His-tagged Protein kinase C epsilon over-expressed in COS7 cells; format: cell-based, COS-7
T2 sequence (Q02156 whole entry): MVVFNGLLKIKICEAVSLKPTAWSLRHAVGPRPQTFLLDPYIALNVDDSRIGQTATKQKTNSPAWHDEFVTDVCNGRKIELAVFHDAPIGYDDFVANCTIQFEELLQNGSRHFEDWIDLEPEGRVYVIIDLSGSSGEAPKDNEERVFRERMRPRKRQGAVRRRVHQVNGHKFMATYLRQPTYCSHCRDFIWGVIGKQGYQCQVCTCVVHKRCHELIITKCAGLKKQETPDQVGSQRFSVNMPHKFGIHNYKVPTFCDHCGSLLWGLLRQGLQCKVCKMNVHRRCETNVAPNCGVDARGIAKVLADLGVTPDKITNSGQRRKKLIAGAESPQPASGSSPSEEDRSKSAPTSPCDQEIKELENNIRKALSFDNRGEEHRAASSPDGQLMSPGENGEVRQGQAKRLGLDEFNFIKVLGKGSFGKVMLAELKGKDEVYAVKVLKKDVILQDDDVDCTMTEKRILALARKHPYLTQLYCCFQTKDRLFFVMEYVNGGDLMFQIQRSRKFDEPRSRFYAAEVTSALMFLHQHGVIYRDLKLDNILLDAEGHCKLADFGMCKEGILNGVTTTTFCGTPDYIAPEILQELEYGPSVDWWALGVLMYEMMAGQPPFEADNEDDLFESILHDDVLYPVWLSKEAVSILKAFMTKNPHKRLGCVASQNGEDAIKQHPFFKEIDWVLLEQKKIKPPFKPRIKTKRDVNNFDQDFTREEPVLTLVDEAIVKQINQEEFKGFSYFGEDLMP
Method in brief: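 RGS-His6-tagged PKC was transiently expressed in COS-7 cells, purified on Ni-NTA agarose and eluted with 500 mM imidazole. Reactions ran 10 min at 30 °C; phosphocellulose binding and scintillation counting gave the read-out.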

[6] = target: Proto-oncogene tyrosine-protein kinase Src (Homo sapiens, UniProt P12931); assay: Inhibition of Src protein tyrosine kinase
Method in brief: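 Src-dependent tyrosine phosphorylation was measured in intact src-transformed NIH3T3 fibroblasts, with immunoblot read-out.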

[7] = target: T1, Platelet-derived growth factor receptor beta; assay: Inhibition of Platelet-derived growth factor receptor beta autophosphorylation in PAE cells; format: cell-based, Sus scrofa; method in brief: as §1
[8] = target: Epidermal growth factor receptor (Homo sapiens, UniProt P00533); assay: Inhibition of Epidermal growth factor receptor autophosphorylation in A431 cells; format: cell-based, A-431
Method in brief: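 A431 cells, starved overnight in serum-free medium, were exposed to compound for 2 h and then stimulated with 100 ng/mL EGF for 10 min. Cells were extracted in lysis buffer (Hepes pH 7.5, 1% Triton), and EGFR tyrosine autophosphorylation was read by immunoblotting.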

[9] = Inhibition of Protein kinase C isoforms epsilon and iota in vitro phosphorylation
Method in brief: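 RGS-His6-tagged PKC isoforms were expressed transiently in COS-7 cells and purified from lysate on Ni-NTA, with imidazole elution. Reactions ran 10 min at 30 °C, and phosphocellulose-bound radioactivity was counted.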

[10] = target: T1, Platelet-derived growth factor receptor beta; assay: Inhibition of purified Platelet-derived growth factor receptor beta kinase activity
Method in brief: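 PDGFβ-receptor kinase was purified from membranes of a receptor-overexpressing cell line. Inhibition was tested in an in vitro autophosphorylation assay at 10 µM ATP.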

[11] = target: T3, Beta-adrenergic receptor kinase 1 (Homo sapiens, UniProt P25098); assay: Inhibition of G-protein coupled receptor kinase 2 (GRK2) in vitro phosphorylation
T3 sequence (P25098 whole entry): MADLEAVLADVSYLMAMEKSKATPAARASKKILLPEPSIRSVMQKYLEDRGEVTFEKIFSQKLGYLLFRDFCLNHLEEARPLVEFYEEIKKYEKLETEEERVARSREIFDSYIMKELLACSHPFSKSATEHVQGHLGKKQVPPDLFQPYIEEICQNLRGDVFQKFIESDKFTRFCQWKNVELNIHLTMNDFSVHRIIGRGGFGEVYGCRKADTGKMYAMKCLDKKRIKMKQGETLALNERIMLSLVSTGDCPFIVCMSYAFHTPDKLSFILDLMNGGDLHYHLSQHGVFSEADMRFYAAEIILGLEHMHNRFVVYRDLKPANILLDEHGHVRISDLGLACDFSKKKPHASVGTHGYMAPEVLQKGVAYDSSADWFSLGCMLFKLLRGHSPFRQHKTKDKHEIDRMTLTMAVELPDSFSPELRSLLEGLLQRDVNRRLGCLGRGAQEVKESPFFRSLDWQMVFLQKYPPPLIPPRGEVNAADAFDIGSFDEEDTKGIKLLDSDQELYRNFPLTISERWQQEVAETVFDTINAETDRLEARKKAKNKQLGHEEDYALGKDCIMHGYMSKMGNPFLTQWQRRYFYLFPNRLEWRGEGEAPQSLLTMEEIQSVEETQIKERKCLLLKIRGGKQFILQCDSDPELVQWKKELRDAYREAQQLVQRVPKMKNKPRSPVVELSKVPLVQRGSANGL
Method in brief: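 GRK2 was assayed in vitro using lysates of GRK2-overexpressing 293 cells as the kinase source. Rhodopsin purified from bovine rod outer segments served as substrate.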

Platelet-derived growth factor receptor alpha, sequence (P16234 whole entry): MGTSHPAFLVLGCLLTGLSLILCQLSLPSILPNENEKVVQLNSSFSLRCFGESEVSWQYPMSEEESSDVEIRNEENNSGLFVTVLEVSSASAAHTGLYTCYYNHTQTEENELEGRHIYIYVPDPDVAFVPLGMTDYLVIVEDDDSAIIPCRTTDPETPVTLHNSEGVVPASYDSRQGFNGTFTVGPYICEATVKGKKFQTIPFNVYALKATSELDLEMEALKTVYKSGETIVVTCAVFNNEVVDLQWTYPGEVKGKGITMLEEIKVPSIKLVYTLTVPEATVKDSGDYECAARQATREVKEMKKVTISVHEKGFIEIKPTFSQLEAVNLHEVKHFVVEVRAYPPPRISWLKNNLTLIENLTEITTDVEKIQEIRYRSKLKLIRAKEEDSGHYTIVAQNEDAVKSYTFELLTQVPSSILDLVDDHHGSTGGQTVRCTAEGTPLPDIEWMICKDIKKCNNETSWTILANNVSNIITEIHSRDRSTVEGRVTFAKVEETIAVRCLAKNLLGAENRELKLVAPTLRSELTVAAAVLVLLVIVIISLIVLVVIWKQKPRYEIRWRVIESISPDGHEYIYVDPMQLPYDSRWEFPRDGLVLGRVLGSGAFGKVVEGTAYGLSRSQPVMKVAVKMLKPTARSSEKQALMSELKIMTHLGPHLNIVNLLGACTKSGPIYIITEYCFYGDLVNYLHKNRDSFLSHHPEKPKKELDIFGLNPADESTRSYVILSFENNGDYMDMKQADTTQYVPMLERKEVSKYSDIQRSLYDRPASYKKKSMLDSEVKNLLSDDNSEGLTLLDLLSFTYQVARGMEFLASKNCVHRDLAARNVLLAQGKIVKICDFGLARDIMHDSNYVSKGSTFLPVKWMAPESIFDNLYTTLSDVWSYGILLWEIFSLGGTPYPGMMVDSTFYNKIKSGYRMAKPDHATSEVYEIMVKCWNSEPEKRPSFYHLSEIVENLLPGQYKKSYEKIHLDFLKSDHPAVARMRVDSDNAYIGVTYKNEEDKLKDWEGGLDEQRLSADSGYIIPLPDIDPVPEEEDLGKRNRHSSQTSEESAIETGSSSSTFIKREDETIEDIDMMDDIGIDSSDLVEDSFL
Fibroblast growth factor receptor 1, sequence (P11362 whole entry): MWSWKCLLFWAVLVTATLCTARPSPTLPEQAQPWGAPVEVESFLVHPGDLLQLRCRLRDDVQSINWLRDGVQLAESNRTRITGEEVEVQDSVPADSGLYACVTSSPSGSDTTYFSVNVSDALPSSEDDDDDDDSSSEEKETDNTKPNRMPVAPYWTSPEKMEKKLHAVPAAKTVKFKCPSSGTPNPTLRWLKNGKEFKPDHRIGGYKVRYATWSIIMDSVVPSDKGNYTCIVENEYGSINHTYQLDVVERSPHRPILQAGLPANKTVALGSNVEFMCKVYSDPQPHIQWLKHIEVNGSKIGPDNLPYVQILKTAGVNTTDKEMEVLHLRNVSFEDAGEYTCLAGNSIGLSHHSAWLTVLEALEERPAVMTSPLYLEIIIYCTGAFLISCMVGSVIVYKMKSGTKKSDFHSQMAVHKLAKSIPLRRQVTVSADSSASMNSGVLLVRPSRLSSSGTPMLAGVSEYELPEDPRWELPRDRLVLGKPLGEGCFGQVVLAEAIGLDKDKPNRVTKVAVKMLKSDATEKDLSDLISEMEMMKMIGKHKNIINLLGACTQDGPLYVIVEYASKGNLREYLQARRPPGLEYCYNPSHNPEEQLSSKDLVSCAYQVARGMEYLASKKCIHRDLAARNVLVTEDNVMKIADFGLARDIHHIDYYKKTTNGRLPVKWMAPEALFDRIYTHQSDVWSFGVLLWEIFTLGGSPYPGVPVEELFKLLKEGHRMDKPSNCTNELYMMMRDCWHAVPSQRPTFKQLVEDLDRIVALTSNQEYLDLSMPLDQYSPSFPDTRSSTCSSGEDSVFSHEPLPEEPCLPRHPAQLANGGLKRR
Proto-oncogene tyrosine-protein kinase Src, sequence (P12931 2-536 limits assumed): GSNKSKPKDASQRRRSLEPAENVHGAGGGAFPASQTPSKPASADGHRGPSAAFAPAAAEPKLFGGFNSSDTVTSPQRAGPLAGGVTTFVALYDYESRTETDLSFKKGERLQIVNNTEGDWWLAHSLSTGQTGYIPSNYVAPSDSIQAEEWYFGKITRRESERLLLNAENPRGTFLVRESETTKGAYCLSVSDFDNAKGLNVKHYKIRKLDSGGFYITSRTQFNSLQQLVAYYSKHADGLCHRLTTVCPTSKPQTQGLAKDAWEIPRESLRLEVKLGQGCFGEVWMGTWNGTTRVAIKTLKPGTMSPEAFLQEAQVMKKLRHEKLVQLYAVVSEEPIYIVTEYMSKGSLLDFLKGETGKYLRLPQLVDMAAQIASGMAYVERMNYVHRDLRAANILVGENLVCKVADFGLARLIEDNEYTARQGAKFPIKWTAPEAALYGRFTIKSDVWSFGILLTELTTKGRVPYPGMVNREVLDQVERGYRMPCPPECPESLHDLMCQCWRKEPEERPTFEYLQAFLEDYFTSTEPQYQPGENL
T1 sequence (P09619 whole entry, the tested form may be a part): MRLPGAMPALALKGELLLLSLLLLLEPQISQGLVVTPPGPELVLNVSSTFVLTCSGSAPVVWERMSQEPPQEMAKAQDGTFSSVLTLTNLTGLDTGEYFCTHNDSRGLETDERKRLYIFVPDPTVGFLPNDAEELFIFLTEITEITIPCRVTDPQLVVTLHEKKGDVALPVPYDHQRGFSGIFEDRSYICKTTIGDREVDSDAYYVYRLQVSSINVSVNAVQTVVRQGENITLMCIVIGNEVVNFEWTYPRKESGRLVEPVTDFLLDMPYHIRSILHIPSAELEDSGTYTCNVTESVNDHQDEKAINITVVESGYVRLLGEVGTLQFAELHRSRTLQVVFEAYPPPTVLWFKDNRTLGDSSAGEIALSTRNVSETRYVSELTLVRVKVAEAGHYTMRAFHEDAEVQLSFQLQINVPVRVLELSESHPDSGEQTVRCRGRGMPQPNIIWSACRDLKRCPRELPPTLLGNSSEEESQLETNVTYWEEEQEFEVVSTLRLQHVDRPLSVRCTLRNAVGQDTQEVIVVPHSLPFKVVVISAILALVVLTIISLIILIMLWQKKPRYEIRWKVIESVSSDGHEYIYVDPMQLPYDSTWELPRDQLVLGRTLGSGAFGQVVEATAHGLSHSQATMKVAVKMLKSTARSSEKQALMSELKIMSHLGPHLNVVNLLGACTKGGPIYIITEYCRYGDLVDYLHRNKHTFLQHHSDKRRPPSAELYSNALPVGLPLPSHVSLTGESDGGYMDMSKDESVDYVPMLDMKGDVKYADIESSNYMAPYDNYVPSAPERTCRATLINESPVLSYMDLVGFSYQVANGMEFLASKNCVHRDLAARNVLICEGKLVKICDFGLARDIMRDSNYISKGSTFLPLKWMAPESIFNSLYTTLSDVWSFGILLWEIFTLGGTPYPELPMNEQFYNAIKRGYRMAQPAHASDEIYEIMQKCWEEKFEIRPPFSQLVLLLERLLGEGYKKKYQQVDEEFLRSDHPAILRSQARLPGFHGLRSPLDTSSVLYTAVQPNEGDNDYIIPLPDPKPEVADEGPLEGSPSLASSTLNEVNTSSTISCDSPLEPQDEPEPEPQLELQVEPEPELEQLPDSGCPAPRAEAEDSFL
Epidermal growth factor receptor, sequence (P00533 whole entry): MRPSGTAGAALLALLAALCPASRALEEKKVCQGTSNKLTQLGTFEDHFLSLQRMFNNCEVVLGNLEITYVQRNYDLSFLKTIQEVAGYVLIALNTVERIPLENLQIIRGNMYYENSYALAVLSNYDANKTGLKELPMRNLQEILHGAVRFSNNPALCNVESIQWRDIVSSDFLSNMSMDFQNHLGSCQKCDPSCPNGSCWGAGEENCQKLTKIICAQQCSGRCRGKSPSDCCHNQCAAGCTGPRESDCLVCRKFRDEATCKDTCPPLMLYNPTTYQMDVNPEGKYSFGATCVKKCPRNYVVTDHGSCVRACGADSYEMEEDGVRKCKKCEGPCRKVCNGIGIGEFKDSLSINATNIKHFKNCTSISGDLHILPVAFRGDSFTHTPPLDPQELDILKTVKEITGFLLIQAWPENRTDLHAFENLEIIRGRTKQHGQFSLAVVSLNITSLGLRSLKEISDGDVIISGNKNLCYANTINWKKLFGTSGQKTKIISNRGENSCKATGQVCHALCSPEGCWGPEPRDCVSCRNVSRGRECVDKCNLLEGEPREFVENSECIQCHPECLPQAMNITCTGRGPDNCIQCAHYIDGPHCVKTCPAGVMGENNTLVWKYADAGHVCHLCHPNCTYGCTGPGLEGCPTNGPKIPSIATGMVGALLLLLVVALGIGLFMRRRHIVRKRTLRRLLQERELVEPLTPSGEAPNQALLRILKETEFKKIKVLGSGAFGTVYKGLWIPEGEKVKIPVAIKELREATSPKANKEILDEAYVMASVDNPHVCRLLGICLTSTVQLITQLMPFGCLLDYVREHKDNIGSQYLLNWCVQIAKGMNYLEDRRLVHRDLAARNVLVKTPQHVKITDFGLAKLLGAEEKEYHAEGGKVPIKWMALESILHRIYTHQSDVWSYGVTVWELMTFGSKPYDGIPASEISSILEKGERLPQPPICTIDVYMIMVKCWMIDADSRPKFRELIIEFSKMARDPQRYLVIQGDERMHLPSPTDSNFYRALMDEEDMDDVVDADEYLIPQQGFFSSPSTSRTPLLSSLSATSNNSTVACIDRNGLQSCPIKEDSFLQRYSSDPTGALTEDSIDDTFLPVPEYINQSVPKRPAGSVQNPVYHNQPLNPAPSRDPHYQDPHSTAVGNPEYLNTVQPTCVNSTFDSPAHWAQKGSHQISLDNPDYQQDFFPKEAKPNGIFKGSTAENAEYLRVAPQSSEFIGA

SMILES	IC50 [1]	also measured
O=C(Oc1ccc2[nH]c(C(=O)c3cc4ccccc4[nH]3)cc2c1)c1ccc2ccccc2n1	400 nM	–
COc1ccc2[nH]c(C(=O)c3cc4ccccc4s3)cc2c1	1000 nM	–
CCC(=O)Oc1ccc2[nH]c(C(=O)c3cc4ccccc4[nH]3)cc2c1	900 nM	–
O=C(c1cc2ccccc2[nH]1)c1cc2cc(O)ccc2[nH]1	200 nM	IC50 [2]: 600 nM; IC50 [3]: 1000 nM; IC50 [4]: > 10000 nM; IC50 [5]: > 30000 nM; IC50 [6]: > 30000 nM; IC50 [7]: 200 nM; IC50 [8]: > 30000 nM; IC50 [9]: > 100000 nM; IC50 [10]: 90 nM
O=C(c1cc2ccccc2[nH]1)c1cc2cc(OCC3CCCCC3)ccc2[nH]1	> 30000 nM	–
CC(=O)OC(C(=O)Oc1ccc2[nH]c(C(=O)c3cc4ccccc4[nH]3)cc2c1)c1ccccc1 (stereo not given)	900 nM	–
O=C(c1cc2ccccc2[nH]1)c1cc2cc(OC(=O)C3CC3)ccc2[nH]1	9100 nM	–
CCCC(=O)Oc1ccc2[nH]c(C(=O)c3cc4ccccc4[nH]3)cc2c1	1100 nM	–
O=C(c1cc2ccccc2[nH]1)c1cc2cc(OCCCCCI)ccc2[nH]1	> 20000 nM	–
O=C(c1cc2ccccc2[nH]1)c1cc2cc(OCCN3CCCCC3)ccc2[nH]1	800 nM	–
COc1ccc2[nH]c(C(=O)c3cc4cc(OC)ccc4[nH]3)cc2c1	10000 nM	–
O=C(Cc1cccs1)Oc1ccc2[nH]c(C(=O)c3cc4ccccc4[nH]3)cc2c1	800 nM	–
O=C(Oc1ccc2[nH]c(C(=O)c3cc4ccccc4[nH]3)cc2c1)c1ccc([N+](=O)[O-])cc1	900 nM	–
O=C(c1cc2ccccc2[nH]1)c1cc2cc(OCc3ccccc3)ccc2[nH]1	10000 nM	–
O=C(Oc1ccc2[nH]c(C(=O)c3cc4ccccc4[nH]3)cc2c1)c1cccnc1	1000 nM	–
CCOc1ccc(C(=O)Oc2ccc3[nH]c(C(=O)c4cc5ccccc5[nH]4)cc3c2)cc1	1300 nM	–
Cc1ccc2[nH]c(C(=O)c3cc4ccccc4[nH]3)cc2c1	7500 nM	–
O=C(CCc1ccccc1)Oc1ccc2[nH]c(C(=O)c3cc4ccccc4[nH]3)cc2c1	1200 nM	–
CC(=O)Oc1ccccc1C(=O)Oc1ccc2[nH]c(C(=O)c3cc4ccccc4[nH]3)cc2c1	2200 nM	–
O=C(c1cc2ccccc2[nH]1)c1cc2cc(OC(=O)C3CCC3)ccc2[nH]1	9100 nM	–
O=C(c1cc2ccccc2[nH]1)c1cc2cc(OC(=O)C(c3ccccc3)c3ccccc3)ccc2[nH]1	> 30000 nM	–
O=C(c1cc2ccccc2[nH]1)c1cc2cc(OCCN3CCOCC3)ccc2[nH]1	2500 nM	–
CN(C)CC(=O)Oc1ccc2[nH]c(C(=O)c3cc4ccccc4[nH]3)cc2c1	100 nM	IC50 [2]: 1300 nM; IC50 [3]: 100 nM; IC50 [4]: > 10000 nM; IC50 [5]: 30000 nM; IC50 [6]: > 30000 nM; IC50 [7]: 100 nM; IC50 [8]: > 30000 nM; IC50 [11]: > 100000 nM; IC50 [9]: 15100 nM; IC50 [10]: 100 nM

SMILES	IC50 [1]	also measured
CN(C)CCCOc1ccc2[nH]c(C(=O)c3cc4ccccc4[nH]3)cc2c1	3200 nM	–
O=C(c1cc2ccccc2[nH]1)c1cc2cc(OCCCCI)ccc2[nH]1	5000 nM	–
O=C(Oc1ccc2[nH]c(C(=O)c3cc4ccccc4[nH]3)cc2c1)c1ccccc1	800 nM	–
O=C(c1cc2ccccc2s1)c1cc2ccccc2s1	> 30000 nM	–
COc1ccc(C(=O)Oc2ccc3[nH]c(C(=O)c4cc5ccccc5[nH]4)cc3c2)cc1	3200 nM	–
CC(=O)Oc1ccc2[nH]c(C(=O)c3cc4ccccc4[nH]3)cc2c1	300 nM	IC50 [2]: 70 nM; IC50 [3]: 100 nM; IC50 [4]: 200 nM; IC50 [5]: > 100000 nM; IC50 [6]: > 30000 nM; IC50 [7]: 4900 nM; IC50 [8]: > 30000 nM; IC50 [11]: > 100000 nM; IC50 [9]: 17000 nM; IC50 [10]: 300 nM
COc1ccc2cc(C(=O)c3cc4ccccc4[nH]3)[nH]c2c1	300 nM	–
CCOc1ccc2[nH]c(C(=O)c3cc4ccccc4[nH]3)cc2c1	2300 nM	–
O=C(/C=C/c1ccccc1)Oc1ccc2[nH]c(C(=O)c3cc4ccccc4[nH]3)cc2c1	3400 nM	–
O=C(c1cc2ccccc2[nH]1)c1cc2cc(OC(=O)c3ccccc3Oc3ccccc3)ccc2[nH]1	> 30000 nM	–
COc1cccc(CC(=O)Oc2ccc3[nH]c(C(=O)c4cc5ccccc5[nH]4)cc3c2)c1	1000 nM	–
O=C(c1cc2ccccc2[nH]1)c1cc2cc(OC(=O)c3ccco3)ccc2[nH]1	600 nM	–
O=C(Oc1ccc2[nH]c(C(=O)c3cc4ccccc4[nH]3)cc2c1)c1ccc(-c2ccccc2)cc1	1700 nM	–
COc1ccc2[nH]c(C(=O)c3cc4ccccc4[nH]3)cc2c1	300 nM	–
CN(C)CCOc1ccc2[nH]c(C(=O)c3cc4ccccc4[nH]3)cc2c1	800 nM	–
COc1cccc2cc(C(=O)c3cc4ccccc4[nH]3)[nH]c12	> 30000 nM	–
COc1cc(C(=O)Oc2ccc3[nH]c(C(=O)c4cc5ccccc5[nH]4)cc3c2)cc(OC)c1OC	4100 nM	–
O=C(c1cc2ccccc2[nH]1)c1cc2cc(OC(=O)c3ccccc3C(=O)c3ccccc3)ccc2[nH]1	> 30000 nM	–
CC(Oc1ccc2[nH]c(C(=O)c3cc4ccccc4[nH]3)cc2c1)c1ccccc1 (stereo not given)	> 30000 nM	–
O=C(Oc1ccc2[nH]c(C(=O)c3cc4ccccc4[nH]3)cc2c1)c1cccc(Oc2ccccc2)c1	> 30000 nM	–
O=C(c1cc2ccccc2[nH]1)c1cc2cc(OC(=O)c3ccccc3Cl)ccc2[nH]1	4600 nM	–
COc1ccc2[nH]c(C(=O)c3cc4ccccc4o3)cc2c1	4000 nM	–
COCC(=O)Oc1ccc2[nH]c(C(=O)c3cc4ccccc4[nH]3)cc2c1	200 nM	IC50 [2]: 4200 nM; IC50 [3]: 300 nM; IC50 [4]: > 10000 nM; IC50 [5]: > 100000 nM; IC50 [6]: > 30000 nM; IC50 [7]: 100 nM; IC50 [8]: > 30000 nM; IC50 [11]: > 100000 nM; IC50 [9]: 20400 nM; IC50 [10]: 20 nM
